Measured values published in ChEMBL document CHEMBL1135980, “Novel angular benzophenazines: dual topoisomerase I and topoisomerase II inhibitors as potential anticancer agents” (J Med Chem, 2002).

Assays:
[1] = pharmacokinetics in female BALB/c mice measured as Vss after 50 mg/kg iv administration; format: ADME, organism-based; design: dose 50 mg/kg, route intravenous; details: mouse, in vivo, read-out: Vss
In short: (§1)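 Female Balb/c mice dosed intravenously at 20 or 50 mg/kg. Blood taken by cardiac puncture under anaesthesia into heparinized syringes at times from 2 min to 24 h. Plasma prepared by centrifugation and drug measured by HPLC; plasma PK parameters derived.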

[2] = pharmacokinetics in female BALB/c mice measured as Kel after 50 mg/kg Preoral administration; format: ADME, organism-based; design: dose 50 mg/kg; details: mouse, in vivo, po
In short: (§2)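 Female Balb/c mice given 50 mg/kg by oral gavage. Blood taken by cardiac puncture under anaesthesia into heparinized syringes at 2 min-24 h. Plasma analyzed by HPLC; plasma PK parameters derived, with oral bioavailability relative to iv dosing.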

COR-L23 [3] = experiment: Cytotoxicity measured using the COR-L23 parental (COR-L23/P) human non small cell lung carcinoma cell line; format: functional, cell-based
In short: (§3)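 COR-L23/P (parental) or COR-L23/R (MRP-overexpressing) human NSCLC cells; compound added, then 5-6 days incubation; proliferation read by sulforhodamine B staining.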

Mus musculus [4] = experiment: pharmacokinetics in female BALB/c mice measured as AUC after 20 mg/kg iv administration; format: ADME, organism-based; design: dose 20 mg/kg, route intravenous; details: in vivo; in short: as §1
[5] = pharmacokinetics in female BALB/c mice measured as Cmax after 50 mg/kg iv administration; format: ADME, organism-based; design: dose 50 mg/kg, route intravenous; details: mouse, in vivo; in short: as §1
NCI-H69 [6] = experiment: Rf is the resistance factor and is the ratio of the IC50 on the resistant cell line over the IC50 on the parental H69/P cell line; format: functional, Homo sapiens
In short: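 Resistance factor computed as IC50 in H69/LX4 (Pgp-overexpressing) divided by IC50 in H69/P. Both IC50s come from a 5-6 day Alamar Blue proliferation assay.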

[7] = pharmacokinetics in female BALB/c mice measured as Kel after 50 mg/kg iv administration; format: ADME, organism-based; design: dose 50 mg/kg, route intravenous; details: mouse, in vivo; in short: as §1
[8] = pharmacokinetics in female BALB/c mice measured as Cl after 20 mg/kg iv administration; format: ADME, organism-based; design: dose 20 mg/kg, route intravenous; details: mouse, in vivo; in short: as §1
Mus musculus [9] = experiment: pharmacokinetics in female BALB/c mice measured as AUC after 50 mg/kg Preoral administration; format: ADME, organism-based; design: dose 50 mg/kg; details: in vivo, po; in short: as §2
[10] = pharmacokinetics in female BALB/c mice measured as Cl after 50 mg/kg iv administration; format: ADME, organism-based; design: dose 50 mg/kg, route intravenous; details: mouse, in vivo; in short: as §1
Mus musculus [11] = experiment: pharmacokinetics in female BALB/c mice measured as AUC after 50 mg/kg iv administration; format: ADME, organism-based; design: dose 50 mg/kg, route intravenous; details: in vivo; in short: as §1
[12] = pharmacokinetics in female BALB/c mice measured as bioavailability (F) after 50 mg/kg peroral administration; format: ADME, organism-based; details: mouse, in vivo, po; in short: as §2
[13] = pharmacokinetics in female BALB/c mice measured as Vss after 20 mg/kg iv administration; format: ADME, organism-based; design: dose 20 mg/kg, route intravenous; details: mouse, in vivo, read-out: Vss; in short: as §1
[14] = Rf is the resistance factor and is the ratio of the IC50 on the resistant cell line over the IC50 on the parental COR-L23/P cell line; details: human
In short: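 Resistance factor computed as IC50 in COR-L23/R (MRP-overexpressing) divided by IC50 in COR-L23/P. Both IC50s come from a 5-6 day sulforhodamine B proliferation assay.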

[15] = pharmacokinetics in female BALB/c mice measured as Cmax after 20 mg/kg iv administration; format: ADME, organism-based; design: dose 20 mg/kg, route intravenous; details: mouse, in vivo; in short: as §1
[16] = pharmacokinetics in female BALB/c mice measured as Kel after 20 mg/kg iv administration; format: ADME, organism-based; design: dose 20 mg/kg, route intravenous; details: mouse, in vivo; in short: as §1
NCI-H69 [17] = experiment: Cytotoxicity measured using the drug resistant, P-glycoprotein (Pgp) expressing human small cell lung carcinoma cell line H69/LX4; format: functional, cell-based
In short: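 H69/P (parental) or H69/LX4 (P-glycoprotein-overexpressing) human SCLC cells; compound added, then 5-6 days incubation; proliferation read with Alamar Blue.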

COR-L23 [18] = experiment: Cytotoxicity measured with the drug resistant human non small cell lung carcinoma cell line COR-L23 (COR-L23/R) which over expresses multidrug resistance associated with protein(MRP); format: functional, cell-based; in short: as §3
[19] = pharmacokinetics in female BALB/c mice measured as Cmax after 50 mg/kg Preoral administration; format: ADME, organism-based; design: route oral, dose 50 mg/kg; details: mouse, in vivo, po; in short: as §2

Vd [1]: 1.9 L
k el [2]: 3.33e-05 s⁻¹
AUC (Mus musculus [4]): 64 ug min m-1
Cmax [5]: 2900 ng/mL
k el [7]: 5e-05 s⁻¹
clearance [8]: 6.3 mL/min
AUC (Mus musculus [9]): 114 ug min m-1
clearance [10]: 6.4 mL/min
AUC (Mus musculus [11]): 156 ug min m-1
bioavailability [12]: 72%
Vd [13]: 1.3 L
Rf [14]: 1.2
Cmax [15]: 800 ng/mL
k el [16]: 7.33e-05 s⁻¹
Cmax [19]: 350 ng/mL
SMILES: COc1cccc2c1ccc1nc3cccc(C(=O)N[C@H](C)CN(C)C)c3nc12
IC50 (COR-L23 [3]): 10.1 nM
Rf (NCI-H69 [6]): 1.2
IC50 (NCI-H69 [17]): 29 nM
IC50 (COR-L23 [18]): 12.1 nM
